Screens as filed in PubChem.
Shown are actives, neighbours in structure and some others; about 1.7% of the full set was active somewhere.
miR122 inh: blocks miR-122 activity in Huh7 sensor cells; activation (reporter increase), % at 12.5 µM; hit rate 0.3% among 340,000; Huh7 miR-122 Renilla luciferase sensor, 48 h; neutral wells = 0, positive control = 100;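 active means mean replicate activation score at least 90 and every replicate individually at or above 90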;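 further: higher luciferase means less miR-122 activity so hits act as miR-122 inhibitors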
ARNT-TACC3 inh: ARNT/TACC3 interaction disruption | AlphaScreen His-ARNT PAS-B/GST-TACC3 binding, luminescence; TACC3 fragment carries E629A point mutation | hit rate 0.66% among 390,000 | inhibition, % at 9.99 µM;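 active means mean inhibition of replicates at least 50% and at least half of replicates each reaching 50%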
PGC1a acetyl inh: PGC1a acetylation modulation, inhibitor mode. U2OS PGC1a acetylation, AlphaScreen anti-acetyl-lysine; with virally co-expressed GCN5 acetyltransferase. inhibition, % at 15.6 µM. hit rate 0.17% among 350,000. AID 651687;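 active means every replicate shows inhibition of at least 40%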
F508del corr: correctors of CFTR F508del function in bronchial epithelial cells; activity (quench increase), % at 7.58 µM; CFBE cells, YFP halide quenching; stimulated with forskolin plus potentiator P3; % fluorescence drop versus neutral controls; hit rate 0.36% among 350,000; AID 720511;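 active means mean added fluorescence quench of at least 8% versus neutral control, with both replicates also reaching 8%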;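 further: cells transiently co-express mutant CFTR-F508del with the halide-sensitive YFP; corrector assay measuring rescue of mutant channel to the surface after 24 h compound exposure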
CAL PDZ FP-1: inhibitors of human CAL PDZ peptide binding | Q9HD26 | inhibition, % at 24.9 µM | hit rate 0.92% among 300,000 | AID 602252 | purified CAL PDZ, TMR-peptide fluorescence polarization, 1 h;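 active means mean inhibition of at least 30% with at least half of replicates also reaching 30%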
CAL PDZ FP-2: inhibitors of human CAL PDZ peptide binding | Q9HD26 | purified CAL PDZ, TMR-peptide fluorescence polarization, 1 h | inhibition, % at 20 µM | hit rate 0.02% among 330,000;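 active means highest replicate inhibition of at least 40%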
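Test system: tagged CAL PDZ domain / Buffer or medium: sodium phosphate/NaCl buffer pH 7.4 with TCEP, IgG, Thesit / Reagent: TMR-labelled reporter peptide T*-PRC34 bound in PDZ groove / Compound dosing: single point, 20 µM / Schedule: 1 h incubation at room temperature before polarization reading / Technique: fluorescence polarization (mP) / Benchmarks: unlabelled peptide, DMSO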
Hits are given with their value; n = inactive; x = no result given; + = active, no number; ! = not confirmed by another sample.

SMILES | miR122 inh | ARNT-TACC3 inh | PGC1a acetyl inh | F508del corr | CAL PDZ FP-1 | CAL PDZ FP-2
Cc1cccc(-n2c(=O)cc(N3CCN(c4ccc(F)cc4)CC3)[nH]c2=O)c1 | n | n | 55 | n | x | n
COc1ccc(N2C(=O)CC(Nc3ccc(C)cc3)C2=O)cc1 (stereo not given) | n | n | n | x | n | n
CCOc1cc(N2CCOCC2)c(OCC)cc1NS(=O)(=O)c1ccc(Cl)s1 | 113 | n | n | x | n | n
O=C1CN(S(=O)(=O)Cc2ccccc2)C[C@@H]2[C@@H](c3ccc(C#Cc4cccc(F)c4)cc3)[C@H](CO)N12 | x | x | n | 8.1 | x | x
O=C(C1CCCCC1)N1CC(=O)N2[C@@H](CO)[C@@H](c3ccc(C#Cc4cccc(F)c4)cc3)[C@@H]2C1 | x | x | n | n | x | x
CNC1=C(N(C(C)=O)c2ccc(Br)cc2)C(=O)c2ccccc2C1=O | x | 45.8 | x | x | n | n
Cc1ccccc1C(=O)/C(C#N)=N/Nc1c(C)n(C)n(-c2ccccc2)c1=O | n | 57 | n | x | n | n
COc1cc(/C=N/NC(=O)c2cc[n+]([O-])cc2)ccc1O | x | 76.7 | x | n | x | n
O=C(C[C@H]1C=C[C@@H](NC(=O)Nc2ccccc2F)[C@@H](CO)O1)NCc1ccccc1 | x | x | n | n | x | x
O=C1CCCN1CC(O)CS(=O)(=O)Cc1ccccc1 (stereo not given) | x | n | n | n | 46 | x
COc1ccc(NC(=O)Cc2cccc(F)c2)cc1S(=O)(=O)Nc1ccccc1Cl | 332.0 | n | n | n | n | n
COc1ccc2c3c(n(C)c2c1)[C@H](CO)N(C(=O)CN(C)C)CC31CN(C(=O)C2CCC2)C1 | x | x | n | n | x | x
C[C@H](CO)N1C[C@H](C)[C@H](CN(C)Cc2ccncc2)Oc2ccc(NC(=O)NC3CCCCC3)cc2C1=O | n | n | n | n | x | x
C[C@H](CO)N1C[C@H](C)[C@@H](CN(C)Cc2ccc(C(F)(F)F)cc2)Oc2ccc(NS(=O)(=O)c3ccc(F)cc3)cc2C1=O | n | n | 103 | n | x | x
S=C(NCc1ccco1)NCC1CCCO1 (stereo not given) | n | n | n | 10.6 | x | n
COC/C=C/C1=CC2=CC(=O)C(C)(OC(=O)c3cnc4ccccc4n3)C(=O)C2=CN1CCCOC(C)C (stereo not given) | n | 11 | n | n | n | n
COc1ccc(CNC(=O)C[C@H]2C[C@H]3c4cc(NC(=O)C5CCC5)ccc4O[C@H]3[C@@H](CO)O2)cc1 | n | n | n | n | x | x
O=C(NCC1CCCO1)c1ccc2c(=O)n(Cc3ccco3)c(SCC(=O)N3CCCC3)nc2c1 (stereo not given) | x | n | x | x | 79 | x
COc1ccc(CCNC(=O)Cc2ccsc2)cc1 | n | n | x | n | 37 | n
CC(C)(C)NC(=O)C[C@H]1C[C@H](C(=O)N2CCOCC2)[C@@]2(C)c3[nH]c4cc(-c5ccco5)ccc4c3CCN2C1=O | n | n | n | x | n | n
Cc1nc(N)[nH]c(=O)c1CCCNS(=O)(=O)c1ccc([N+](=O)[O-])cc1 | n | n | n | 8.1 | n | n
O=C(C1CCCCC1)N1CC(=O)N2[C@@H](CO)[C@@H](c3ccc(Br)cc3)[C@@H]2C1 | x | x | n | n | x | x
COCC#Cc1cnc2c(c1)C(=O)N([C@H](C)CO)C[C@@H](C)[C@@H](CN(C)C)O2 | n | n | n | n | x | x
O=c1[nH]c(/C(Cl)=C/c2cccc(F)c2)nc2cc(C(F)(F)F)ccc12 | x | n | n | n | n | n
O=C(CN1CCOc2ccccc21)NCc1ccc(F)cc1 | x | n | x | n | x | n
SMILES | miR122 inh | ARNT-TACC3 inh | PGC1a acetyl inh | F508del corr | CAL PDZ FP-1 | CAL PDZ FP-2
O=C(NC(=S)Nc1ccc(S(=O)(=O)Nc2nccs2)cc1)c1ccc(Br)o1 | x | 52 | x | n | n | n
CC(=O)Nc1ccc(S(=O)(=O)NC2=C(N3CCN(Cc4ccccc4)CC3)C(=O)c3ccccc3C2=O)cc1 | n | n | n | 15! | n | n
CCCN(CC(=O)Nc1cc(C)on1)CC(=O)Nc1ccc(F)c(F)c1F | x | n | x | n | 48.7 | n
Cc1ccc(C)c(N(CC(=O)N2CCCC2)S(C)(=O)=O)c1 | n | n | n | n | 77 | n
COc1ccc(-c2cn(CC[C@@H]3CC[C@H](NC(=O)Nc4ccc(F)cc4)[C@H](CO)O3)nn2)cc1 | x | x | n | n | x | x
N/C(=N\NC(=O)Nc1ccc(Cl)cc1)c1ccccn1 | n | 66 | n | n | n | n
C[C@H]1CN([C@@H](C)CO)C(=O)c2cccc(NS(=O)(=O)c3ccc(Cl)cc3)c2O[C@H]1CN(C)S(=O)(=O)c1ccc(F)cc1 | n | n | n | n | x | x
CCOc1cc(/C=C2\SC(=S)N(C(C(=O)O)c3ccccc3)C2=O)ccc1O (stereo not given) | n | n | n | 14 | n | n
CCN1CCN(c2nc(-c3ccccn3)nc3ccccc23)CC1 | n | 46 | n | x | n | n
Cc1ccccc1NC(=O)Nc1ccc2c(c1)C(=O)N(C)[C@@H]1CC[C@@H](CC(=O)NCC3CC3)O[C@H]1CO2 | n | n | n | n | x | x
COC(=O)C[C@@H]1C[C@@H]2c3cc(NC(=O)Nc4ccc(F)cc4)ccc3O[C@@H]2[C@H](CO)O1 | n | n | n | n | x | x
C[C@@H]1CN([C@H](C)CO)C(=O)c2cc(NC(=O)CCCN(C)C)ccc2O[C@@H](C)CCCCO[C@@H]1CN(C)S(C)(=O)=O | n | n | n | n | x | x
COCC(=O)N1CC(=O)N2[C@H](CO)[C@@H](c3ccc(C#CCc4ccccc4)cc3)[C@H]2C1 | x | x | n | n | x | x
C[C@@H]1CN([C@@H](C)CO)C(=O)c2cccc(NC(=O)c3nc4ccccc4s3)c2O[C@@H]1CN(C)C(=O)Nc1ccccc1 | n | n | n | n | x | x
COc1cc2[nH]c(=S)n(Cc3ccc(C)cc3)c(=O)c2cc1OC | x | n | n | n | 40 | n
CCn1nc(C(=O)Nc2ccc(S(=O)(=O)Nc3nccs3)cc2)c2ccccc2c1=O | 93 | x | n | x | n | x
CC(C)(C)C(=O)O/N=C(\N)Cc1ccc(-c2csnn2)cc1 | n | n | n | n | 61.2 | n
c1ccc(CCNc2nc(-c3ccccn3)nc3ccccc23)cc1 | n | 64 | n | 13 | x | n
COc1ccc2c3c([nH]c2c1)[C@@H](CO)N(C(=O)c1ccccc1)CC31CCN(C(=O)CC2CC2)CC1 | x | x | n | n | x | x
C[C@@H]1CN([C@@H](C)CO)C(=O)c2cc(NC(=O)C3CCCCC3)ccc2O[C@@H](C)CCCCO[C@H]1CN(C)C | n | x | n | n | x | x
O=C(NCc1ccccc1)c1cc(-c2cccs2)on1 | n | n | n | n | n | n
CCOc1ccc(NC(=O)C2CCN(S(C)(=O)=O)CC2)cc1 | x | n | x | n | n | n
COC1=C(Nc2ccc(C)cc2)C(=O)c2ccccc2C1=O | x | 51 | x | n | n | n
Cc1cccc(Nc2nc(N)nc(-c3oc4ccccc4c3C)n2)c1 | n | n | n | 12 | n | n
COc1ccc(S(=O)(=O)N(C)C[C@H]2OCCCC[C@H](C)Oc3ccc(NC(=O)Nc4ccccc4)cc3C(=O)N([C@@H](C)CO)C[C@@H]2C)cc1 | n | n | n | n | x | x
O=C(/C=C/c1ccc(S(=O)(=O)N2CCOCC2)cc1)NCc1ccc(Cl)cc1 | n | 14 | x | n | x | n
CCCCC(=O)Nc1nn(CC(C)C)c2nc3ccccc3cc12 | n | n | n | x | 30.4 | n
Cc1ccc(-n2ncc(Br)c(Br)c2=O)cc1 | n | n | x | x | n | n
Cc1cc2[nH]c3c(c[n+](C)c4ccccc34)c2cc1C | x | n | x | 24 | n | n
NC(=O)c1ccc(-c2nnc(Nc3ccc(S(N)(=O)=O)cc3)c3ccccc23)cc1 | x | n | n | n | 65.5 | x
